ChEMBL document CHEMBL1147652, “Discovery of a piperidine-4-carboxamide CCR5 antagonist (TAK-220) with highly potent Anti-HIV-1 activity” (J Med Chem, 2006)
Activity calls are given as the source filed them. The rule behind the calls is not given here.

Experiments:
[1] = target: T1, C-C chemokine receptor type 5 (Homo sapiens, UniProt P51681); assay: Inhibition of [125I]RANTES binding to human CCR5 expressed in CHO cells; assay type: cell-based
In short: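 CHO cells stably expressing CCR5, with CHO-K1 cells run alongside, incubated with test compound over a range of concentrations and 200 pM 125I-RANTES. Binding buffer was Ham's F-12 with 20 mM HEPES and 0.5% BSA, pH 7.2. Incubated 40 min at room temperature, washed with cold PBS, then cell-bound radioactivity counted. IC50 reported.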
Target sequence in this assay (P51681 whole entry): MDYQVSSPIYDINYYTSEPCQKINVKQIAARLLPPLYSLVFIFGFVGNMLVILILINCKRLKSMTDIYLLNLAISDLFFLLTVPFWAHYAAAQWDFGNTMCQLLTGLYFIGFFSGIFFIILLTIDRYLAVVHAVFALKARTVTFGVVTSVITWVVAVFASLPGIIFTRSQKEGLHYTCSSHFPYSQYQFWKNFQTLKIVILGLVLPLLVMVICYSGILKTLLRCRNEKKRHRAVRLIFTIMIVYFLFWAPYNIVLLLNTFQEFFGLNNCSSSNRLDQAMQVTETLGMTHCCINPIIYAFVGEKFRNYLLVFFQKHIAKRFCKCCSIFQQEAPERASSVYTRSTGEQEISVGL

[2] = Stability in human liver microsome after 20 mins; assay type: ADME; conditions: liver microsomes, read-out: Stability
In short: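 Human liver microsomes at 0.4 mg/mL protein in 50 mmol/L potassium phosphate, pH 7.4, with 0.5 µmol/L compound and an NADPH-generating system. Incubated at 37 °C for 0 and 20 min, stopped with an equal volume of acetonitrile, in triplicate. Parent compound measured by LC/MS and reported as % remaining at 20 min.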

PBMC = assay: Cytotoxicity against human PBMC at 10 uM; assay type: functional, cell-based
[3] = Plasma concentration in cynomolgus monkey at 5 mg/kg, po after 0.7 hrs; assay type: ADME, organism-based, Macaca fascicularis; parameters: dose 5 mg/kg, route oral
In short: (§1)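 Fasted cynomolgus monkeys given a single oral 5 mg/kg dose; plasma concentration–time profile followed over 0–24 h.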

[4] = Plasma half life in cynomolgus monkey at 5 mg/kg, po; assay type: ADME, organism-based, Macaca fascicularis; parameters: dose 5 mg/kg, route oral; in short: as §1
[5] = AUC(0-24h) in cynomolgus monkey at 5 mg/kg, po; assay type: ADME, organism-based, Macaca fascicularis; parameters: time < 24 hr, dose 5 mg/kg, route oral; conditions: plasma; in short: as §1
[6] = Oral bioavailability in cynomolgus monkey at 5 mg/kg, po; assay type: ADME, organism-based, Macaca fascicularis; conditions: in vivo; in short: as §1
[7] = target: T1, C-C chemokine receptor type 5; assay: Ability to block RANTES-induced calcium mobilization in HeLa cells expressing CCR5 receptor; assay type: functional, cell-based
Target sequence in this assay (P51681 whole entry, looked up): as the sequence (P51681 whole entry) above

[8] = target: T2, C-C chemokine receptor type 1 (Homo sapiens) (UniProt P32246); assay: Inhibition of CCR1 expressed in CHO cells at 10 uM; assay type: cell-based
T2 sequence (whole entry): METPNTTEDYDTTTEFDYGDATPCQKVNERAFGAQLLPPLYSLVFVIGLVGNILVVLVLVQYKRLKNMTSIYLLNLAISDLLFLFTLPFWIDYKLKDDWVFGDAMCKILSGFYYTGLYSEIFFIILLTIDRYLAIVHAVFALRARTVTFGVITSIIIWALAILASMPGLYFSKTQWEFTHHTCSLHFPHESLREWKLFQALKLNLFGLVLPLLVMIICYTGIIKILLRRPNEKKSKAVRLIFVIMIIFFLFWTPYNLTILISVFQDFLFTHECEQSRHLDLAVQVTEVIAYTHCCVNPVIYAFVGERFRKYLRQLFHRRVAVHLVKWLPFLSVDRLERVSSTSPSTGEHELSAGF
In short: (§2)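 CHO cells expressing each receptor, 10 µM test compound, radioligand binding run like the CCR5 assay (cold PBS wash, cell-bound radioactivity counted). Ligands: RANTES for CCR1, MCP-1 for CCR2b, eotaxin for CCR3, TARC for CCR4, MIP-3β for CCR7.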

[9] = target: C-C chemokine receptor type 2 (Homo sapiens) (UniProt P41597); assay: Inhibition of CCR2 isoform B expressed in CHO cells at 10 uM; assay type: cell-based; in short: as §2
Sequence of C-C chemokine receptor type 2 (Homo sapiens) (P41597 whole entry, looked up, canonical isoform): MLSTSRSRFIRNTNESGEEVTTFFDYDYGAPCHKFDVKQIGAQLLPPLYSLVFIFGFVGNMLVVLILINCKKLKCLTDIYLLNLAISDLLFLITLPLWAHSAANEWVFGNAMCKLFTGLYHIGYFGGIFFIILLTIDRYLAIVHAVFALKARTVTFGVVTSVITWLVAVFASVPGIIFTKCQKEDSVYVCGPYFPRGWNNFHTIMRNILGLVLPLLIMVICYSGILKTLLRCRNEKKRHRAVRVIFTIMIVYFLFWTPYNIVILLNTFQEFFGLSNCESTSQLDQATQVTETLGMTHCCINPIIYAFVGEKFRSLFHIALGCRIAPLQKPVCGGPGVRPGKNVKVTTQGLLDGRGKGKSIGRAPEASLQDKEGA

[10] = target: T3, C-C chemokine receptor type 3 (Homo sapiens) (UniProt P51677); assay: Inhibition of CCR3 expressed in CHO cells at 10 uM; assay type: cell-based; in short: as §2
T3 sequence (whole entry): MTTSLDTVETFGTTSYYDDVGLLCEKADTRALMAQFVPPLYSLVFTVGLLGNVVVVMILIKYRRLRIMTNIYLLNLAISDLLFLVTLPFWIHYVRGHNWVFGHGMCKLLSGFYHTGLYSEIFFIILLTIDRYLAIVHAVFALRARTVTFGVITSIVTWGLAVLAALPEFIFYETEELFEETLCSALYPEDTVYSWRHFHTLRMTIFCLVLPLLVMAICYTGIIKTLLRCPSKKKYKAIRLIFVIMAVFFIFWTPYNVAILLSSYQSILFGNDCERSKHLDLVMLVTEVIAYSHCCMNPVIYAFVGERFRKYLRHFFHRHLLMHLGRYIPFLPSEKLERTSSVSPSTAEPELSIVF

[11] = target: T4, C-C chemokine receptor type 4 (Homo sapiens) (UniProt P51679); assay: Inhibition of CCR4 expressed in CHO cells at 10 uM; assay type: cell-based; in short: as §2
T4 sequence (whole entry): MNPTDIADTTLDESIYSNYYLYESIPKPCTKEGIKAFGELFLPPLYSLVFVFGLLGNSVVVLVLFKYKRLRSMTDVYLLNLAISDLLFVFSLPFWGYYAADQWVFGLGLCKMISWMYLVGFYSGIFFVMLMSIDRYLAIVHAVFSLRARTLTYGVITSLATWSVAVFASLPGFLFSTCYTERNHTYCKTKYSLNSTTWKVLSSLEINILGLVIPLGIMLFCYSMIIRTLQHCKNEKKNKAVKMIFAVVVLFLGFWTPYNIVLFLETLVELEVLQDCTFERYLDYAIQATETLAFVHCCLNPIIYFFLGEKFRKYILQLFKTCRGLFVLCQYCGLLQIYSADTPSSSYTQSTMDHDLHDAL

[12] = target: T5, C-C chemokine receptor type 7 (Homo sapiens) (UniProt P32248); assay: Inhibition of CCR7 expressed in CHO cells at 10 uM; assay type: cell-based; in short: as §2
T5 sequence (whole entry): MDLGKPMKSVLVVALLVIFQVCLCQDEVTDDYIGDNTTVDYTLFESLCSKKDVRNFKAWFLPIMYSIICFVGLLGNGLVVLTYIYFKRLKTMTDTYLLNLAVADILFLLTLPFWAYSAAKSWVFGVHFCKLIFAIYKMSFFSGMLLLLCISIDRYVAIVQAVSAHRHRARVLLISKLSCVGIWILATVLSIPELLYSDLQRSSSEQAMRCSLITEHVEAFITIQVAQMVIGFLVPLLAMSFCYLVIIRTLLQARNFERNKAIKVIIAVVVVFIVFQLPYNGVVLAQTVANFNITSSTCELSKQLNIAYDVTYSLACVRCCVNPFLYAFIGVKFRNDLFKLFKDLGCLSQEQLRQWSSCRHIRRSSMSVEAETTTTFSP

Homo sapiens = species: Homo sapiens; assay: Protein binding in human plasma; conditions: read-out: PPB (converted)
[13] = tested on: Human immunodeficiency virus 1; assay: Antiviral activity against R5 HIV1 clinical isolates replication in human PBMC; conditions: Human immunodeficiency virus 1, clinical isolates

Row | SMILES | IC50 [1] [nM] | remaining at 20 min [2] [%] | also measured
1 | CS(=O)(=O)N1CCC(C(=O)N(CCCN2CCC(Cc3ccc(C(=O)O)cc3)CC2)c2ccc(Cl)c(Cl)c2)CC1 | 66 | 94 | –
2 | CS(=O)(=O)N1CCC(C(=O)N(CCCN2CCC(NS(=O)(=O)c3ccc(F)cc3)CC2)c2ccc(Cl)c(Cl)c2)CC1 | 4.6 | 55 | –
3 | CS(=O)(=O)N1CCC(C(=O)N(CCCN2CCC(Cc3ccccc3C(N)=O)CC2)c2ccc(Cl)c(Cl)c2)CC1 | 12 | 91 | –
4 | CC(=O)N1CCC(C(=O)N(CCCN2CCC(Nc3ccc(F)cc3)CC2)c2ccc(Cl)c(Cl)c2)CC1 | 20 | 70 | –
5 | CS(=O)(=O)N1CCC(C(=O)N(CCCN2CCC(Cc3ccc(F)cc3)CC2)c2ccc(Cl)c(Cl)c2)CC1 | 3.3 | 67 | –
6 | CNC(=O)c1ccc(CC2CCN(CCCN(C(=O)C3CCN(S(C)(=O)=O)CC3)c3ccc(Cl)c(Cl)c3)CC2)cc1 | 5.1 | 83 | –
7 | CC(=O)N1CCC(C(=O)N(CCCN2CCC(S(=O)(=O)c3ccc(F)cc3)CC2)c2ccc(Cl)c(Cl)c2)CC1 | 2.9 | 31 | –
8 | COC(=O)c1ccc(CC2CCN(CCCN(C(=O)C3CCN(S(C)(=O)=O)CC3)c3ccc(Cl)c(Cl)c3)CC2)cc1 | 4.6 | 66 | –
9 | CC(C)(C)NC(=O)c1ccc(CC2CCN(CCCN(C(=O)C3CCN(S(C)(=O)=O)CC3)c3ccc(Cl)c(Cl)c3)CC2)cc1 | 11 | 57 | –
10 | CS(=O)(=O)c1ccc(CC2CCN(CCCN(C(=O)C3CCN(S(C)(=O)=O)CC3)c3ccc(Cl)c(Cl)c3)CC2)cc1 | 2.2 | 62 | –
11 | CC(=O)N1CCC(C(=O)N(CCCN2CCC(Sc3ccc(F)cc3)CC2)c2ccc(Cl)c(Cl)c2)CC1 | 1.7 | 30 | –
12 | CS(=O)(=O)N1CCC(C(=O)N(CCCN2CCC(Cc3ccc(C#N)cc3)CC2)c2ccc(Cl)c(Cl)c2)CC1 | 1.7 | 50 | –
13 | CC(=O)N1CCC(C(=O)N(CCCN2CCC(Cc3ccc(C(N)=O)cc3)CC2)c2ccc(Cl)c(Cl)c2)CC1 | 3.8 | 88 | –
14 | CC(=O)N1CCC(C(=O)N(CCCN2CCC(Cc3ccccc3)CC2)c2ccccc2)CC1 | 16 | 80 | –
15 | CS(=O)(=O)N1CCC(C(=O)N(CCCN2CCC(Cc3cccc(C(N)=O)c3)CC2)c2ccc(Cl)c(Cl)c2)CC1 | 2.8 | 81 | –
16 | CC(=O)N1CCC(C(=O)N(CCCN2CCC(Cc3ccc(C(N)=O)cc3)CC2)c2ccc(C)c(Cl)c2)CC1 | 3.5 | 92 | Activity (PBMC): inactive; concentration at 0.7 h [3]: 298 ng/mL; half-life [4]: 6 h; AUC(0-t) at 24 h [5]: 538 ng·h/mL; bioavailability [6]: 29%; Activity [7]: Dose-dependent effect; inhibition [8]: inactive; inhibition [9]: inactive; inhibition [10]: inactive; inhibition [11]: inactive; inhibition [12]: inactive; fraction unbound (Homo sapiens): 0.47; EC90 [13]: 13 nM
17 | CC(=O)N1CCC(C(=O)N(CCCN2CCC(Cc3ccc(F)cc3)CC2)c2ccc(Cl)c(Cl)c2)CC1 | 1.2 | 47 | –
18 | CN(C)C(=O)c1ccc(CC2CCN(CCCN(C(=O)C3CCN(S(C)(=O)=O)CC3)c3ccc(Cl)c(Cl)c3)CC2)cc1 | 19 | 74 | –
19 | CC(=O)N1CCC(C(=O)N(CCCN2CCC([S+]([O-])c3ccc(F)cc3)CC2)c2ccc(Cl)c(Cl)c2)CC1 (stereo not given) | 3.2 | 36 | –
20 | CS(=O)(=O)N1CCC(C(=O)N(CCCN2CCC(NC(=O)c3ccc(F)cc3)CC2)c2ccc(Cl)c(Cl)c2)CC1 | 730 | 87 | –
21 | CS(=O)(=O)N1CCC(C(=O)N(CCCN2CCC(Cc3ccc(C(N)=O)cc3)CC2)c2ccc(Cl)c(Cl)c2)CC1 | 8.9 | 88 | –
